# Assay results of several laboratories.
# Target: Serine/threonine-protein kinase Nek7 (NEK7, Homo sapiens, UniProt Q8TDX7)
SMILES,effect on,action,technique,cells,tested at,quantity,value
N#CC1c2c([nH]c3c(Cl)c(Cl)ccc23)C(=O)NC12CCCCC2 (racemic),thermal stability,,DSF,,10 µM,ΔTm,0.2 °C
Cc1ccc(Nc2nccc(N(C)c3ccc4c(C)n(C)nc4c3)n2)cc1S(N)(=O)=O,enzyme activity,inhibitor,,,0.3 µM,inhibition,-6%
CCCCN(CCCC)C(=O)CN1C[C@H](c2cc(OC)c3c(c2)OCO3)[C@@H](C(=O)O)[C@@H]1CC(C)(C)CCC,cell-free assay,,competition with immobilised ligand,,1 µM,remaining binding,100%
Cc1ccc(C(=O)Nc2ccc(CN3CCN(C)CC3)c(C(F)(F)F)c2)cc1C#Cc1cnc2cccnn12,enzyme activity,inhibitor,,,23.5 nM,remaining activity,93%
CCN(CC)CCNC(=O)c1c(C)[nH]c(/C=C2\C(=O)Nc3ccc(F)cc32)c1C,enzyme activity,inhibitor,,,0.3 µM,inhibition,-8%
CC1(C)NC(=O)c2[nH]c3c(Cl)c(Cl)ccc3c2C1C#N (centres unmarked),thermal stability,,DSF,,10 µM,ΔTm,-0.4 °C
c1ccc(CNc2nc(N3CCOc4ccccc43)nc3c2CCCC3)cc1,target engagement in cells,inhibitor,chemoproteomics,,20 mM,inhibition,-6%
CC(C)(C)c1nc2c(s1)c1nc(N)ncc1c1ccc(NS(=O)(=O)c3c(F)cccc3F)c(F)c12,enzyme activity,inhibitor,radiometric,,1 µM,remaining activity,27%
C[C@@H](c1cccc(C#N)c1)n1cc(Cl)cc(C(N)=O)c1=N,cell-free assay,,competition with immobilised ligand,,1 µM,remaining binding,89%
O=C1Nc2ccc(Cl)cc2C1=Cc1cc(Cl)c(O)c(Cl)c1,cell-free assay,,,,0.5 µM,remaining signal,100%
CN1CCN(c2cnc3c(C4CCN(C(=O)c5ccc(OC(F)(F)F)cc5N)CC4)ncnc3c2)CC1,cell-free assay,,competition with immobilised ligand,,1 µM,remaining binding,100%
Cn1c2c(c3ccc(Cl)c(Cl)c31)C(C#N)C1(CCOCC1)NC2=O (centres unmarked),thermal stability,,DSF,,10 µM,ΔTm,-0.5 °C
O=C1NC(=O)c2cc(Nc3ccc(F)cc3)c(Nc3ccc(F)cc3)cc21,cell-free assay,,,,0.5 µM,remaining signal,103%
O=C(Nc1cnn(-c2csc(C(=O)NC3COC3)c2)c1)Nc1ccccc1Cl,enzyme activity,inhibitor,,,5 µM,remaining activity,102%
N#Cc1ccc(Nc2ccc3[nH]c(=O)[nH]c3c2)c(Cl)c1,cell-free assay,,competition with immobilised ligand,,1 µM,remaining binding,100%
Cn1c2c(c3ccc(Cl)c(Cl)c31)C(C#N)C1(CCCC1)NC2=O (centres unmarked),thermal stability,,DSF,,10 µM,ΔTm,0 °C
C[C@@]1(Cc2ccc(C#N)cc2)C(=O)N(c2cc(Cl)cc(Cl)c2)c2ncc(C(=O)NC3(c4nc(C5CCC5)no4)CC3)n21,cell-free assay,,competition with immobilised ligand,,1 µM,remaining binding,100%
Cc1ccc(NC(=O)c2ccc(C)c(C(F)(F)F)c2)cc1C#Cc1nn(C2CCC(O)CC2)c2ncnc(N)c12 (centres unmarked),cell-free assay,,,,10 µM,remaining signal,98%
Cc1c(C(=O)O)cc(-c2ccc(C3CCNCC3)cc2)c2ccc(-c3ccc(C(F)(F)F)cc3)cc12,binding,,competition with immobilised ligand,,1 µM,remaining binding,100%
CCN1CCN(Cc2ccc(NC(=O)c3ccc(C)c(Oc4ccnc5[nH]ccc45)c3)cc2C(F)(F)F)CC1,target engagement in cells,inhibitor,chemoproteomics,A-375,5 µM,inhibition,0.277%
